According to ChEMBL document CHEMBL4665633, “Cereblon versus VHL: Hijacking E3 ligases against each other using PROTACs” (Bioorg Med Chem, 2019):

Legend:
Assay type in all cases: cell-based
[1] = molecular target: T1, Protein cereblon/von Hippel-Lindau disease tumor suppressor (Homo sapiens, UniProt P40337+Q96SW2); assay: Protac activity at VHL/CRBN in HEK293 cells assessed as pVHL19 protein abundance at 1 uM after 8 hrs by Western blot analysis relative to DMSO
Summary of the method: (§1)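 HEK293 cells (DMEM, 10% FBS, penicillin/streptomycin, L-glutamine; 37 °C, 5% CO2; ≤30 passages) seeded at 1 × 10⁶ per well overnight, then treated with compound at 0.1% v/v final DMSO. Cells were lysed in RIPA with protease inhibitors and benzonase, then clarified. Equal Bradford-quantified protein was immunoblotted for CRBN/VHL. Bands were normalised to β-tubulin and expressed as % of mean 0.1% DMSO vehicle.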

[2] = molecular target: T1, Protein cereblon/von Hippel-Lindau disease tumor suppressor; assay: Protac activity at VHL/CRBN in human HeLa cells assessed as pVHL30 protein abundance at 1 uM after 1 hr by Western blot analysis relative to DMSO
Summary of the method: (§2)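 HeLa cells seeded overnight, then exposed to 1 µM compound (0.1% v/v DMSO final) over a time course. Cells were DPBS-washed and RIPA-lysed with protease inhibitors and benzonase; equal protein was loaded. Immunoblots for CRBN and VHL isoforms were quantified against β-tubulin and reported relative to the averaged 0.1% DMSO vehicle.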

[3] = molecular target: T1, Protein cereblon/von Hippel-Lindau disease tumor suppressor; assay: Protac activity at VHL/CRBN in HEK293 cells assessed as pVHL30 protein abundance at 1 uM after 12 hrs by Western blot analysis relative to DMSO; summary of the method: as §1
[4] = molecular target: T1, Protein cereblon/von Hippel-Lindau disease tumor suppressor; assay: Protac activity at VHL/CRBN in HEK293 cells assessed as pVHL30 protein abundance at 1 uM after 8 hrs by Western blot analysis relative to DMSO; summary of the method: as §1
[5] = molecular target: T1, Protein cereblon/von Hippel-Lindau disease tumor suppressor; assay: Protac activity at VHL/CRBN in human HeLa cells assessed as pVHL30 protein abundance at 1 uM after 12 hrs by Western blot analysis relative to DMSO; summary of the method: as §2
[6] = molecular target: T1, Protein cereblon/von Hippel-Lindau disease tumor suppressor; assay: Protac activity at VHL/CRBN in human HeLa cells assessed as pVHL30 protein abundance at 1 uM after 2 hrs by Western blot analysis relative to DMSO; summary of the method: as §2
[7] = molecular target: T1, Protein cereblon/von Hippel-Lindau disease tumor suppressor; assay: Protac activity at VHL/CRBN in human HeLa cells assessed as CRBN protein abundance at 50 nM after 4 hrs by Western blot analysis relative to DMSO
Summary of the method: (§3)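 HeLa cells (5 × 10⁵, DMEM + 10% FBS, 37 °C, 5% CO₂, ≤30 passages) seeded overnight, then treated 4 h with compound at single or graded concentrations (0.1% v/v DMSO final). RIPA lysates equalised by Bradford; SDS-PAGE and anti-CRBN/anti-VHL immunoblots; bands normalised to β-tubulin and expressed as % of mean DMSO vehicle. DC₅₀ from fit of band intensity versus log[concentration].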

[8] = molecular target: T1, Protein cereblon/von Hippel-Lindau disease tumor suppressor; assay: Protac activity at VHL/CRBN in human HeLa cells assessed as pVHL30 protein abundance at 5 nM after 4 hrs by Western blot analysis relative to DMSO; summary of the method: as §3
[9] = molecular target: T1, Protein cereblon/von Hippel-Lindau disease tumor suppressor; assay: Protac activity at VHL/CRBN in human HeLa cells assessed as CRBN protein abundance at 5000 nM after 4 hrs by Western blot analysis relative to DMSO; summary of the method: as §3
[10] = molecular target: T1, Protein cereblon/von Hippel-Lindau disease tumor suppressor; assay: Protac activity at VHL/CRBN in HEK293 cells assessed as pVHL19 protein abundance at 1 uM after 2 hrs by Western blot analysis relative to DMSO; summary of the method: as §1
[11] = molecular target: T1, Protein cereblon/von Hippel-Lindau disease tumor suppressor; assay: Protac activity at VHL/CRBN in HEK293 cells assessed as CRBN protein abundance at 10000 nM after 4 hrs by Western blot analysis relative to DMSO; summary of the method: as §1

T1 sequence (P40337 whole entry, looked up): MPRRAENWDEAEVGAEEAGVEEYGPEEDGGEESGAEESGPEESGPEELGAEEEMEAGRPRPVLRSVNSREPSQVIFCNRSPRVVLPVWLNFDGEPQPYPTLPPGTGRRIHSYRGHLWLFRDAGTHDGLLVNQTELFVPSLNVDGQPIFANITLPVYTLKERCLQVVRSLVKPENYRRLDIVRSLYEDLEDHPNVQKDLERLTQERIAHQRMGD
T1 sequence (Q96SW2 whole entry, looked up): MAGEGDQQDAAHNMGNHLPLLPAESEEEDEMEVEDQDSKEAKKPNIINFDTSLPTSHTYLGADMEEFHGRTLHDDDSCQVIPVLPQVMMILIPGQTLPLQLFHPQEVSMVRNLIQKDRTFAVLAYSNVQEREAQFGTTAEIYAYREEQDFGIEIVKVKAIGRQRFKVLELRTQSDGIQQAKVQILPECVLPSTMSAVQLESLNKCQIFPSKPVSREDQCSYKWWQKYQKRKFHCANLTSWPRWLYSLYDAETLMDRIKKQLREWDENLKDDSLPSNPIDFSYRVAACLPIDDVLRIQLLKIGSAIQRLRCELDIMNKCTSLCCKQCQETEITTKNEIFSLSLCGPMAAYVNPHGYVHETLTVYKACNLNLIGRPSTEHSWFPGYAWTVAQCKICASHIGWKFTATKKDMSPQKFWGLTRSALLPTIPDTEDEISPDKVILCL

- Activity [1]: 105%
- Activity [2]: 100%
- Activity [3]: 113%
- Activity [4]: 101%
- Activity [5]: 93%
- Activity [6]: 89%
- Activity [7]: 72%
- Activity [8]: 61%
- Activity [9]: 49%
- Activity [10]: 109%
- Activity [11]: 66%
SMILES: Cc1ncsc1-c1ccc(CNC(=O)[C@@H]2C[C@@H](O)CN2C(=O)[C@@H](NC(=O)COCCCCCOCCOCCCCCOCC(=O)NCCNc2cccc3c2C(=O)N(C2CCC(=O)NC2=O)C3=O)C(C)(C)C)cc1 (stereo partly specified)
